Reference: ChEMBL document CHEMBL1687729, “Intracellular activity of antibiotics in a model of human THP-1 macrophages infected by a Staphylococcus aureus small-colony variant strain isolated from a cystic fibrosis patient: pharmacodynamic evaluation and comparison with isogenic normal-phenotype and revertant strains” (Antimicrob Agents Chemother, 2009)
In brackets after ≈: the same amount, converted by molar mass. Activity calls are given as the source filed them. No cut-off for these calls is given here.

Assays:
Staphylococcus aureus [1] = experiment: Antibacterial activity against Staphylococcus aureus SCV isolated from cystic fibrosis patient at pH 7.4 after 48 hrs by broth microdilution method in absence of thymidine; assay type: functional
Outline: (§1)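 MIC by CLSI broth microdilution in cation-adjusted MH II broth. For oritavancin, 0.002% polysorbate-80 was added and non-tissue-culture-treated plates were used to limit binding to plastic. Plates were read at 24 h for normal and revertant strains and at 48 h for the SCV. Where stated, the SCV was tested with 100 mg/liter thymidine. Growth was aerobic.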

Staphylococcus aureus [2] = experiment: Antibacterial activity against Staphylococcus aureus SCV isolated from cystic fibrosis patient infected in human THP-1 cells assessed as log reduction of intracellular CFU level after 24 hrs in presence of thymidine; assay type: functional, organism-based
Outline: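 SCV-infected THP-1 macrophages are exposed 24 h after phagocytosis to antibiotic, with 100 mg/liter thymidine added to the culture medium together with the drug. Read-out is change in log CFU per mg cell protein from the initial inoculum. Data are means ± SD, n = 3; significance by ANOVA with Tukey's test.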

Staphylococcus aureus [3] = experiment: Antibacterial activity against normal phenotype Staphylococcus aureus at pH 7.4 after 24 hrs by broth microdilution method
[4] = (§2) Cmax in human plasma; assay type: ADME, organism-based; details: plasma
Staphylococcus aureus [5] = experiment: Antibacterial activity against revertant Staphylococcus aureus at pH 7.4 after 24 hrs by broth microdilution method
[6] = (§3) Fraction unbound in human plasma
Staphylococcus aureus [7] = experiment: Antibacterial activity against normal phenotype Staphylococcus aureus in cation-adjusted MH 2 broth at pH 5.5 after 24 hrs by broth microdilution method; assay type: functional
Outline: (§4)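 MIC by CLSI broth microdilution in cation-adjusted MH II broth adjusted to pH 5.5. Readings were taken at 48 h for the SCV and at 24 h for the normal-phenotype strain.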

Staphylococcus aureus [8] = experiment: Antibacterial activity against Staphylococcus aureus SCV isolated from cystic fibrosis patient at pH 7.4 after 48 hrs by broth microdilution method in presence of thymidine; assay type: functional; outline: as §1
Staphylococcus aureus [9] = experiment: Antibacterial activity against Staphylococcus aureus SCV isolated from cystic fibrosis patient in cation-adjusted MH 2 broth at pH 5.5 after 48 hrs by broth microdilution method; assay type: functional; outline: as §4
Staphylococcus aureus [10] = experiment: Antibacterial activity against Staphylococcus aureus SCV isolated from cystic fibrosis patient in cation-adjusted MH 2 broth assessed as log reduction of extracellular CFU after 5 hrs; assay type: functional
Outline: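 Broth exposure to total drug levels mimicking human serum Cmax, same concentrations as the intracellular assay, for 5 or 24 h. Medium is CA-MH broth, with 0.002% polysorbate-80 when oritavancin is tested. Samples are plated on brain heart infusion agar and incubated 48 h before SCV colonies are counted. Read-out is Δlog CFU/ml from the initial inoculum.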

Staphylococcus aureus [11] = experiment: Antibacterial activity against revertant Staphylococcus aureus infected in human THP-1 cells assessed as log reduction of extracellular CFU level after 24 hrs; assay type: functional, organism-based
Staphylococcus aureus [12] = experiment: Antibacterial activity against normal phenotype Staphylococcus aureus in infected in human THP-1 cells assessed as log reduction of extracellular CFU level after 24 hrs; assay type: functional, organism-based
Staphylococcus aureus [13] = experiment: Antibacterial activity against Staphylococcus aureus SCV isolated from cystic fibrosis patient infected in human THP-1 cells assessed as log reduction of intracellular CFU after 5 hrs; assay type: functional
Outline: (§5)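 THP-1 macrophages are infected with the SCV strain, then extracellular bacteria are eliminated after phagocytosis. Drug is added at total concentrations mimicking human serum Cmax for 5, 24 or 72 h. Lysates are plated on brain heart infusion agar and counted after 48 h. Read-out is Δlog CFU/mg cell protein from the postphagocytosis inoculum; no drug-free control is run at 72 h.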

Staphylococcus aureus [14] = experiment: Antibacterial activity against Staphylococcus aureus SCV isolated from cystic fibrosis patient infected in human THP-1 cells assessed as log reduction of intracellular CFU after 72 hrs; assay type: functional; outline: as §5
Staphylococcus aureus [15] = experiment: Antibacterial activity against Staphylococcus aureus SCV isolated from cystic fibrosis patient infected in human THP-1 cells assessed as log reduction of intracellular CFU after 24 hrs; assay type: functional
Plasma [16] = experiment: as §2; assay type: ADME, organism-based; details: in vivo
Plasma [17] = experiment: as §3

Row | Compound | MIC (Staphylococcus aureus [1]) | Activity (Staphylococcus aureus [2]) | MIC (Staphylococcus aureus [3]) | Cmax [4] | MIC (Staphylococcus aureus [5]) | fraction unbound [6] | MIC (Staphylococcus aureus [7]) | MIC (Staphylococcus aureus [8]) | MIC (Staphylococcus aureus [9]) | log10cfu (Staphylococcus aureus [10]) | Activity (Staphylococcus aureus [11]) | Activity (Staphylococcus aureus [12]) | log10cfu (Staphylococcus aureus [13]) | log10cfu (Staphylococcus aureus [14]) | log10cfu (Staphylococcus aureus [15]) | Cmax (Plasma [16]) | Fu (Plasma [17])
1 | CCCCCCCCCC(=O)N[C@@H](Cc1c[nH]c2ccccc12)C(=O)N[C@H](CC(N)=O)C(=O)N[C@@H](CC(=O)O)C(=O)N[C@@H]1C(=O)NCC(=O)N[C@@H](CCCN)C(=O)N[C@@H](CC(=O)O)C(=O)N[C@H](C)C(=O)N[C@@H](CC(=O)O)C(=O)NCC(=O)N[C@H](CO)C(=O)N[C@@H]([C@H](C)CC(=O)O)C(=O)N[C@@H](CC(=O)c2ccccc2N)C(=O)O[C@@H]1C | 0.125 µg/mL (≈ 0.0771 µM) | Active | 0.125 µg/mL (≈ 0.0771 µM) | 57000 ng/mL | 0.25 µg/mL (≈ 0.154 µM) | 0.1 | 0.125 µg/mL (≈ 0.0771 µM) | 0.25 µg/mL | 0.25 µg/mL (≈ 0.154 µM) |  |  |  |  |  |  |  | 
2 | CCC[C@@H]1C[C@@H](C(=O)N[C@@H]([C@H]2O[C@H](SC)[C@H](O)[C@@H](O)[C@H]2O)[C@H](C)Cl)N(C)C1 [CLINDAMYCIN] | 0.125 µg/mL (≈ 0.294 µM) | Active | 0.125 µg/mL (≈ 0.294 µM) | 4000 ng/mL | 0.125 µg/mL (≈ 0.294 µM) | 0.1 | 1 µg/mL (≈ 2.35 µM) | 0.125 µg/mL | 1 µg/mL (≈ 2.35 µM) | 2 |  |  |  |  |  |  | 
3 | CC(=O)O[C@H]1C[C@@]2(C)[C@@H](C[C@@H](O)[C@H]3[C@@]4(C)CC[C@@H](O)[C@@H](C)[C@@H]4CC[C@@]32C)/C1=C(\CCC=C(C)C)C(=O)O [FUSIDIC ACID] | 0.03 µg/mL (≈ 0.0581 µM) | Active | 0.125 µg/mL (≈ 0.242 µM) | 30000 ng/mL | 0.06 µg/mL (≈ 0.116 µM) | 0.05 | 0.125 µg/mL (≈ 0.242 µM) | 0.03 µg/mL | 0.03 µg/mL (≈ 0.0581 µM) | 1 | Active | Active |  |  |  |  | 
4 | CC(=O)NC[C@H]1CN(c2ccc(N3CCOCC3)c(F)c2)C(=O)O1 [LINEZOLID] |  | Active |  | 16000 ng/mL |  | 0.31 |  |  |  | 1 |  |  |  |  |  |  | 
5 | COc1c(N2C[C@@H]3CCCN[C@@H]3C2)c(F)cc2c(=O)c(C(=O)O)cn(C3CC3)c12 [MOXIFLOXACIN] | 0.125 µg/mL (≈ 0.311 µM) | Active | 0.25 µg/mL (≈ 0.623 µM) | 4000 ng/mL | 0.125 µg/mL (≈ 0.311 µM) |  | 2 µg/mL (≈ 4.98 µM) | 0.125 µg/mL | 2 µg/mL (≈ 4.98 µM) |  |  |  | 1 | 1 |  |  | 
6 | CN[C@H](CC(C)C)C(=O)N[C@H]1C(=O)N[C@@H](CC(N)=O)C(=O)N[C@H]2C(=O)N[C@H]3C(=O)N[C@H](C(=O)N[C@H](C(=O)O)c4cc(O)cc(O)c4-c4cc3ccc4O)[C@H](O[C@H]3C[C@](C)(N)[C@@H](O)[C@H](C)O3)c3ccc(c(Cl)c3)Oc3cc2cc(c3O[C@@H]2O[C@H](CO)[C@@H](O)[C@H](O)[C@H]2O[C@H]2C[C@](C)(NCc3ccc(-c4ccc(Cl)cc4)cc3)[C@@H](O)[C@H](C)O2)Oc2ccc(cc2Cl)[C@H]1O [ORITAVANCIN] | 0.015 µg/mL (≈ 0.00837 µM) | Active | 0.03 µg/mL (≈ 0.0167 µM) | 25000 ng/mL | 0.015 µg/mL (≈ 0.00837 µM) | 0.12 | 0.03 µg/mL (≈ 0.0167 µM) | 0.015 µg/mL | 0.125 µg/mL (≈ 0.0697 µM) |  |  |  | 1 | 1 | 2.5 |  | 
7 | Cc1onc(-c2ccccc2)c1C(=O)N[C@@H]1C(=O)N2[C@@H]1SC(C)(C)[C@@H]2C(=O)O [OXACILLIN] | 0.125 µg/mL (≈ 0.311 µM) | Active | 0.5 µg/mL (≈ 1.25 µM) | 64000 ng/mL | 0.25 µg/mL (≈ 0.623 µM) | 0.07 | 0.03 µg/mL (≈ 0.0747 µM) | 0.25 µg/mL | 0.015 µg/mL (≈ 0.0374 µM) |  | Active | Active |  |  |  |  | 
8 | CO[C@H]1/C=C/O[C@@]2(C)Oc3c(C)c(O)c4c(O)c(c(/C=N/N5CCN(C)CC5)c(O)c4c3C2=O)NC(=O)/C(C)=C\C=C\[C@H](C)[C@H](O)[C@@H](C)[C@@H](O)[C@@H](C)[C@H](OC(C)=O)[C@@H]1C [RIFAMPIN] | 0.0005 µg/mL (≈ 0.000608 µM) | Active | 0.002 µg/mL (≈ 0.00243 µM) | 18000 ng/mL | 0.0005 µg/mL (≈ 0.000608 µM) | 0.15 | 0.0002 µg/mL (≈ 0.000243 µM) | 0.002 µg/mL | 0.0005 µg/mL (≈ 0.000608 µM) |  |  |  | 1 | 2 |  |  | 
9 | CCCCCCCCCCNCCN[C@@]1(C)C[C@H](O[C@H]2[C@H](Oc3c4cc5cc3Oc3ccc(cc3Cl)[C@@H](O)[C@@H](NC(=O)[C@@H](CC(C)C)NC)C(=O)N[C@@H](CC(N)=O)C(=O)N[C@H]5C(=O)N[C@H]3C(=O)N[C@H](C(=O)N[C@H](C(=O)O)c5cc(O)c(CNCP(=O)(O)O)c(O)c5-c5cc3ccc5O)[C@H](O)c3ccc(c(Cl)c3)O4)O[C@H](CO)[C@@H](O)[C@@H]2O)O[C@@H](C)[C@H]1O [TELAVANCIN] | 0.125 µg/mL (≈ 0.0712 µM) | Active | 0.125 µg/mL (≈ 0.0712 µM) | 90000 ng/mL | 0.125 µg/mL (≈ 0.0712 µM) | 0.07 | 0.125 µg/mL (≈ 0.0712 µM) | 0.125 µg/mL | 0.125 µg/mL (≈ 0.0712 µM) |  |  |  |  |  |  |  | 
10 | CN(C)c1cc(NC(=O)CNC(C)(C)C)c(O)c2c1C[C@H]1C[C@H]3[C@H](N(C)C)C(O)=C(C(N)=O)C(=O)[C@@]3(O)C(O)=C1C2=O [TIGECYCLINE] | 0.125 µg/mL (≈ 0.213 µM) | Active | 0.125 µg/mL (≈ 0.213 µM) | 1000 ng/mL | 0.125 µg/mL (≈ 0.213 µM) | 0.2 | 0.125 µg/mL (≈ 0.213 µM) | 0.125 µg/mL | 0.125 µg/mL (≈ 0.213 µM) | 1 |  |  |  |  |  |  | 
11 | CN[C@H](CC(C)C)C(=O)N[C@H]1C(=O)N[C@@H](CC(N)=O)C(=O)N[C@H]2C(=O)N[C@H]3C(=O)N[C@H](C(=O)N[C@H](C(=O)O)c4cc(O)cc(O)c4-c4cc3ccc4O)[C@H](O)c3ccc(c(Cl)c3)Oc3cc2cc(c3O[C@@H]2O[C@H](CO)[C@@H](O)[C@H](O)[C@H]2O[C@H]2C[C@](C)(N)[C@H](O)[C@H](C)O2)Oc2ccc(cc2Cl)[C@H]1O [VANCOMYCIN] |  | Active |  | 50000 ng/mL |  | 0.5 |  |  |  |  | Active | Active |  |  |  |  | 
12 | GENTAMICIN [listing 1 of 2 here] |  |  |  |  |  |  |  |  |  |  |  |  |  |  |  | 18000 ng/mL | 100%
13 | GENTAMICIN [listing 2 of 2 here] | 0.125 µg/mL | Active |  |  |  |  | 8 µg/mL | 0.125 µg/mL | 4 µg/mL |  |  |  |  |  |  |  | 
